Columns and labels:
Bacillus subtilis = assay: Inhibition of wild-type Bacillus subtilis DNA polymerase 3-mediated dGTP truncated DNA synthesis assessed as inhibition of incorporation of [3H]TMP at 1 mM
Outline: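 Single-concentration test at 1 mM inhibitor in pol III truncated DNA synthesis with dGTP omitted.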

[1] = Inhibition of Bacillus subtilis DNA polymerase 3/azp-12 mutant-mediated dGTP truncated DNA synthesis assessed as inhibition of incorporation of [3H]TMP
[2] = Inhibition of wild-type Bacillus subtilis DNA polymerase 3-mediated dGTP truncated DNA synthesis assessed as inhibition of incorporation of [3H]TMP
Outline: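 Pol III truncated DNA synthesis run with dGTP omitted from the reaction. The reported Ki is the inhibitor concentration giving 50% inhibition of enzyme activity.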

Structure (SMILES)	inhibition (Bacillus subtilis) [%]	Ki [1] [µM]	Ki [2] [µM]
CC(Nc1cc(=O)[nH]c(=O)[nH]1)c1ccccc1 (configuration not stated)	< 10	–	–
CC(=O)Nc1ccc(CNc2cc(=O)[nH]c(=O)[nH]2)cc1	–	–	2300
O=c1cc(NCC2CCCCC2)[nH]c(=O)[nH]1	< 10	–	–
Oc1cc(NCCCCc2ccccc2)nc(O)n1	< 10	–	–
O=c1cc(NCc2ccc([N+](=O)[O-])cc2)[nH]c(=O)[nH]1	–	–	5.2
Oc1cc(NCCCc2ccccc2)nc(O)n1	–	–	2000
Nc1ccc(CNc2cc(=O)[nH]c(=O)[nH]2)cc1	–	156	17

The next lines start with the values.

inhibition (Bacillus subtilis) [%]	Ki [1] [µM]	Ki [2] [µM]	Structure (SMILES)
–	30	31.7	Oc1cc(NCCc2ccccc2)nc(O)n1
–	–	20.4	Cc1ccc(Nc2cc(O)nc(O)n2)cc1
–	2.5	2.3	Oc1cc(NCc2ccccc2)nc(O)n1
–	–	0.4	Oc1cc(Nc2ccc3c(c2)CCC3)nc(O)n1
–	–	27.5	Cc1cccc(Nc2cc(O)nc(O)n2)c1
< 10	–	–	Oc1cc(Nc2ccccc2)nc(O)n1
–	–	1	Cc1ccc(Nc2cc(O)nc(O)n2)cc1C

From ChEMBL document CHEMBL3272188, “Inhibitors of Bacillus subtilis DNA polymerase III. 6-(arylalkylamino)uracils and 6-anilinouracils” (J Med Chem, 1977)
